Test results taken from ChEMBL document CHEMBL4325875, “Computer-aided design, synthesis and biological characterization of novel inhibitors for PKMYT1” (Eur J Med Chem, 2019).

How the values were obtained:
[1] = biological target: T1, Membrane-associated tyrosine- and threonine-specific cdc2-inhibitory kinase (Homo sapiens) (UniProt Q99640); test: Displacement of (6-FAM)KI(pY)VV from PKMYT1 kinase domain (unknown origin) at 20 uM by fluorescence polarization binding assay relative to control
T1 sequence (whole entry): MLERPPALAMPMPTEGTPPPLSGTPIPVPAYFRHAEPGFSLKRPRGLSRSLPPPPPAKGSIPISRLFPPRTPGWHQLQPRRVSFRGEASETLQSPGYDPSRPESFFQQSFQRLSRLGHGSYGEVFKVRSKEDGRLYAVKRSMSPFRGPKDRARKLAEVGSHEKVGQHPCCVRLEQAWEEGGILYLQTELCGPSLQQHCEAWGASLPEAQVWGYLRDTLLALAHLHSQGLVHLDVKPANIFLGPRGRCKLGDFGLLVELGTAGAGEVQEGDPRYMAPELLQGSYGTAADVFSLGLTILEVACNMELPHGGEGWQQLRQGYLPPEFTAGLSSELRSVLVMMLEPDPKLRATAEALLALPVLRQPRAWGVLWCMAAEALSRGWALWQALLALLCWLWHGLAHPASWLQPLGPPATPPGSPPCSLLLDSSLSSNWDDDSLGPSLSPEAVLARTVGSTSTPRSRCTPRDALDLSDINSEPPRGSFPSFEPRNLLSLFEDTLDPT
Summary of the method: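 PKMYT1 kinase domain (recombinantly expressed and purified) used in a fluorescence anisotropy binding assay with a fluorescently labelled ATP-competitive tracer. Each compound screened at 20 μM in triplicate. Dasatinib 10 μM served as inhibitory control and 1% DMSO as vehicle control. Compounds giving >60% tracer displacement were retested at 20 and 5 μM in triplicate.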

[2] = biological target: T2, Membrane-associated tyrosine- and threonine-specific cdc2-inhibitory kinase (Homo sapiens, UniProt Q99640); test: […] from PKMYT1 kinase domain (unknown origin) by fluorescence polarization binding assay
T2 sequence (Q99640 whole entry): T1 sequence (whole entry)

[3] = biological target: T2, Membrane-associated tyrosine- and threonine-specific cdc2-inhibitory kinase; test: Displacement of (6-FAM)KI(pY)VV from full length PKMYT1 (unknown origin) by fluorescence polarization immuno assay
Summary of the method: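 Full-length PKMYT1, expressed and purified, was tested in the fluorescence polarization-based activity assay (FPIA) to give IC50 and Ki. Controls were 10 μM dasatinib and 1% DMSO. Anisotropy r was calculated, and Δr was taken as the difference between the PKMYT1 reaction and the reaction without PKMYT1. Data are given as means ± SEM.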

Row | Compound | inhibition [1] [%] | IC50 [2] [nM] | IC50 [3] [nM] | Ki [2] [nM]
1 | Oc1cccc(Nc2nc(Nc3ccc(N4CCOCC4)cc3)nc3c2SCC3)c1 | < 10 | – | – | –
2 | Cc1cnc(Nc2ccc(N3CCOCC3)cc2)nc1Nc1cc(O)ccc1Cl | < 10 | – | – | –
3 | COc1cnc(Nc2ccc(N3CCOCC3)cc2)nc1Nc1ccc(C)c(O)c1 | 100 | 9330 | 309 | –
4 | CSc1cnc(Nc2ccc(N3CCOCC3)cc2)nc1Nc1cccc(O)c1 | 100 | 6030 | 1550 | –
5 | Cc1ccc(Nc2nc(Nc3ccc(N4CCOCC4)cc3)ncc2Br)cc1O | 26.7 | – | – | –
6 | COc1cnc(Nc2ccc(N3CCOCC3)cc2)nc1Nc1cccc(O)c1 | 74.8 | – | – | –
7 | Oc1cccc(Nc2nc(Nc3ccc(N4CCOCC4)cc3)ncc2Cl)c1 | 75 | 6030 | 617 | –
8 | Cc1cc(Nc2ncc3cc(-c4c(Cl)cccc4Cl)c(=O)n(C)c3n2)ccc1F | – | – | – | 1350
9 | CSc1cnc(Nc2ccc(N3CCOCC3)cc2)nc1Nc1cc(C)ccc1Cl | 13 | – | – | –
10 | Oc1ccc(Cl)c(Nc2nc(Nc3ccc(N4CCOCC4)cc3)ncc2Cl)c1 | < 10 | – | – | –
11 | CNC(=O)c1ccccc1Nc1nc(Nc2ccc(N3CCOCC3)cc2)ncc1OC | 100 | 6310 | 955 | –
12 | Cc1ccc(Nc2nc(Nc3ccc(N4CCOCC4)cc3)ncc2OCc2ccccc2)cc1O | < 10 | – | – | –
13 | Oc1cccc(Nc2nc(Nc3ccc(N4CCOCC4)cc3)ncc2Br)c1 | 21.1 | – | – | –
14 | COc1ccc(Nc2nc(Nc3ccc(N4CCOCC4)cc3)ncc2Br)cc1O | 27 | – | – | –
15 | COc1ccc(Nc2nc(Nc3ccc(N4CCOCC4)cc3)ncc2OC)cc1O | 39.7 | – | – | –
16 | Cc1cnc(Nc2ccc(N3CCOCC3)cc2)nc1Nc1cccc(O)c1 | < 10 | – | – | –
